Assay results taken from ChEMBL document CHEMBL4130485, “Inhibitors of Yellow Fever Virus replication based on 1,3,5-triphenyl-4,5-dihydropyrazole scaffold: Design, synthesis and antiviral evaluation” (Eur J Med Chem, 2017).

Legend:
[1] = Cytotoxicity against bovine MDBK cells assessed as decrease in cell viability after 72 hrs by MTT assay; assay type: cell-based, Bos taurus; details: cattle
Method in brief: (§1)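 Uninfected MDBK (6×10^5 cells/mL, 10% horse serum) or BHK (1×10^6 cells/mL, 10% FBS) cells in MEM-Earle with serial compound dilutions at 37 °C, 5% CO2, run in parallel with the antiviral assays. Viability read by MTT after 72 h. CC50 by linear regression; mean of three determinations.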

[2] = tested on: Mammalian orthoreovirus 1; assay: Antiviral activity against Reovirus 1 infected in golden hamster BHK21 cells assessed as protection against virus-induced cytopathic effect after 3 to 4 days by MTT assay; assay type: functional, organism-based; details: Mammalian orthoreovirus 1, BHK-21
Method in brief: (§2)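 BHK-21 cells (MDBK for BVDV) seeded at 5×10^4 (BHK) or 3×10^4 (MDBK) cells/well and grown overnight to confluence. Infected at m.o.i. 0.01 in maintenance MEM-Earle with 0.5% inactivated FBS. Serial compound dilutions added 2 h later (final 100, 20, 4, 0.8 µM; DMSO ≤0.1%). Viability read by MTT after 3–4 days at 37 °C. EC50 obtained by linear regression against untreated controls; mean of three determinations.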

[3] = tested on: Yellow fever virus; assay: Antiviral activity against Yellow fever virus 17D vaccine (Stamaril Pasteur J07B01) infected in golden hamster BHK21 cells assessed as protection against virus-induced cytopathic effect after 3 to 4 days by MTT assay; assay type: functional, organism-based; details: BHK-21; method in brief: as §2
[4] = tested on: dengue virus type 2; assay: Antiviral activity against Dengue virus type 2 clinical isolate infected in golden hamster BHK21 cells assessed as protection against virus-induced cytopathic effect after 3 to 4 days by MTT assay; assay type: functional, organism-based; details: BHK-21; method in brief: as §2
[5] = Cytotoxicity against African green monkey Vero 76 cells assessed as decrease in cell viability after 48 to 96 hrs by MTT assay; assay type: cell-based; details: chlorocebus sabaeus
Method in brief: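 Vero 76 cells seeded at 5×10^5 cells/mL in D-MEM with 10% FBS and incubated with serial compound dilutions at 37 °C, 5% CO2. Viability read by MTT after 48–96 h. CC50 by linear regression versus untreated controls.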

[6] = Cytotoxicity against golden hamster BHK21 cells assessed as decrease in cell viability after 72 hrs by MTT assay; assay type: cell-based, Mesocricetus auratus, BHK-21; method in brief: as §1
[7] = tested on: Human alphaherpesvirus 1; assay: Antiviral activity against Human herpesvirus 1 KOS ATCC VR 1493 infected in African green monkey Vero 76 cells assessed as protection against virus-induced cytopathic effect after 3 days by crystal violet staining-based plaque reduction assay; assay type: functional, organism-based; details: Human alphaherpesvirus 1, KOS, Vero 76, 72 h
[8] = Selectivity index, ratio of CC50 for bovine MDBK cells to EC50 for Bovine viral diarrhea virus NADL ATCC VR 534; assay type: toxicity; details: cattle, read-out: Ratio CC50/EC50
Method in brief: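 Selectivity index calculated as MDBK CC50 divided by BVDV EC50, both by MTT.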

[9] = tested on: West Nile virus; assay: Antiviral activity against West Nile virus clinical isolate infected in golden hamster BHK21 cells assessed as protection against virus-induced cytopathic effect after 3 to 4 days by MTT assay; assay type: functional, organism-based; details: BHK-21; method in brief: as §2
[10] = Antiviral activity against Human enterovirus B Faulkner ATCC VR 185 infected in African green monkey Vero 76 cells assessed as protection against virus-induced cytopathic effect after 3 days by crystal violet staining-based plaque reduction assay; assay type: functional, cell-based; details: Faulkner ATCC VR 185, Vero 76, 72 h
[11] = Cytotoxicity against human MT4 cells assessed as decrease in cell viability after 96 hrs by MTT assay; assay type: cell-based
Method in brief: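 Exponentially growing MT-4 cells seeded at 1×10^5 cells/mL in RPMI-1640 with 10% FBS and incubated with serial compound dilutions at 37 °C, 5% CO2. Viability read by MTT after 96 h. CC50 by linear regression versus untreated controls.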

[12] = tested on: Bovine viral diarrhea virus 1; assay: Antiviral activity against Bovine viral diarrhea virus NADL ATCC VR 534 infected in bovine MDBK cells assessed as protection against virus-induced cytopathic effect after 3 to 4 days by MTT assay; assay type: functional, organism-based, Bovine viral diarrhea virus 1-NADL; details: Bovine viral diarrhea virus isolates and strains, ATCC VR 534, MDBK; method in brief: as §2
[13] = tested on: Enterovirus C; assay: Antiviral activity against Enterovirus C Sabin […] infected in African green monkey Vero 76 cells assessed as protection against virus-induced cytopathic effect after 2 days by crystal violet staining-based plaque reduction assay; assay type: functional, organism-based; details: Vero 76, 48 h
[14] = tested on: Human immunodeficiency virus 1; assay: Antiviral activity against HIV1 3B infected in human MT4 cells assessed as protection against virus-induced cytopathic effect after 4 days by MTT assay; assay type: functional, organism-based; details: Human immunodeficiency virus 1, 3B, MT4, 96 h
Method in brief: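 MT-4 cells (1×10^4/well) in RPMI with serial compound dilutions, infected with 100 CCID50 HIV-1 (m.o.i. 0.01). Viability read by MTT after 4 days at 37 °C. EC50 for 50% protection from cytopathicity obtained by linear regression versus untreated controls; mean of three determinations.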

[15] = tested on: Human orthopneumovirus; assay: Antiviral activity against Human respiratory syncytial virus A2 ATCC VR 1540 infected in African green monkey Vero 76 cells assessed as protection against virus-induced cytopathic effect after 5 days by crystal violet staining-based plaque reduction assay; assay type: functional, organism-based; details: ATCC VR 1540, Vero 76, 120 h
[16] = tested on: Yellow fever virus; assay: Potency index, ratio of azauridine EC50 to compound EC50 for Yellow fever virus 17D vaccine (Stamaril Pasteur J07B01); assay type: functional
[17] = tested on: Vaccinia virus; assay: Antiviral activity against Vaccinia virus Lister ATCC VR 1549 infected in African green monkey Vero 76 cells assessed as protection against virus-induced cytopathic effect after 3 days by crystal violet staining-based plaque reduction assay; assay type: functional, organism-based; details: Orthopoxvirus vaccinia, ATCC VR 1549, Vero 76, 72 h
[18] = Selectivity index, ratio of CC50 for golden hamster BHK21 cells to EC50 for Yellow fever virus 17D; assay type: toxicity; details: read-out: Ratio CC50/EC50
Method in brief: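 Selectivity index calculated as BHK-21 CC50 divided by YFV EC50, both from MTT assays.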

[19] = tested on: Vesicular stomatitis Indiana virus; assay: Antiviral activity against Vesicular stomatitis virus Indiana ATCC VR 158 infected in African green monkey Vero 76 cells assessed as protection against virus-induced cytopathic effect after 2 days by crystal violet staining-based plaque reduction assay; assay type: functional, organism-based; details: ATCC VR 158, Vero 76, 48 h
[20] = Selectivity index, ratio of CC50 for African green monkey Vero 76 cells to EC50 for Human coxsackievirus B5 Faulkner; assay type: toxicity; details: read-out: Ratio CC50/EC50
Method in brief: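 Selectivity index calculated as Vero 76 CC50 (MTT) divided by CVB-5 plaque-reduction EC50.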

## NS(=O)(=O)c1ccc(N2N=C(c3ccc(OCc4ccccc4)cc3)CC2c2ccc(Cl)cc2)cc1 (centres undefined)
[1]
  CC50 at 72 h: 16 µM
[2]
  EC50: > 16 µM
[3]
  EC50: 1.9 µM
[4]
  EC50: > 15 µM
[5]
  CC50: 82 µM
[6]
  CC50 at 72 h: 15 to 16 µM
[7]
  EC50: > 82 µM
[8]
  selectivity ratio: 3.6
[9]
  EC50: > 15 µM
[10]
  EC50: > 82 µM
[11]
  CC50 at 96 h: 70 µM
[12]
  EC50: 4.5 µM
[13]
  EC50: > 82 µM
[14]
  EC50: > 70 µM
[15]
  EC50: > 82 µM
[16]
  Ratio EC50: 10
[17]
  EC50: > 82 µM
[18]
  selectivity ratio: 7.9
[19]
  EC50: > 82 µM

## NS(=O)(=O)c1ccc(N2N=C(c3ccc(Oc4ccccc4)cc3)CC2c2ccccc2Cl)cc1 (centres undefined)
[1]
  CC50 at 72 h: 5 µM
[2]
  EC50: > 8 µM
[3]
  EC50: 1.8 µM
[4]
  EC50: > 9 µM
[5]
  CC50: 29 µM
[20]
  selectivity ratio: 2.8
[6]
  CC50 at 72 h: 8 to 9 µM
[7]
  EC50: > 29 µM
[9]
  EC50: > 9 µM
[10]
  EC50: 10.5 µM
[11]
  CC50 at 96 h: 40 µM
[12]
  EC50: > 5 µM
[13]
  EC50: > 29 µM
[14]
  EC50: > 40 µM
[15]
  EC50: > 29 µM
[16]
  Ratio EC50: 10
[17]
  EC50: > 29 µM
[18]
  selectivity ratio: 5
[19]
  EC50: > 29 µM

## NS(=O)(=O)c1ccc(N2N=C(c3ccccc3)CC2c2cccc(Cl)c2)cc1 (centres undefined)
[1]
  CC50 at 72 h: 2 µM
[2]
  EC50: > 8 µM
[3]
  EC50: 2.5 µM
[4]
  EC50: > 9 µM
[5]
  CC50: 21 µM
[6]
  CC50 at 72 h: 8 to 9 µM
[7]
  EC50: > 21 µM
[9]
  EC50: > 9 µM
[10]
  EC50: > 21 µM
[11]
  CC50 at 96 h: 41 µM
[12]
  EC50: > 2 µM
[13]
  EC50: > 21 µM
[14]
  EC50: 10 µM
[15]
  EC50: > 21 µM
[16]
  Ratio EC50: 10
[17]
  EC50: > 21 µM
[18]
  selectivity ratio: 3.6
[19]
  EC50: > 21 µM

## NS(=O)(=O)c1ccc(N2N=C(c3ccc(Oc4ccccc4)cc3)CC2c2cccc(F)c2)cc1 (centres undefined)
[1]
  CC50 at 72 h: 12 µM
[2]
  EC50: > 11 µM
[3]
  EC50: 1.8 µM
[4]
  EC50: > 10 µM
[5]
  CC50: 28 µM
[20]
  selectivity ratio: 6.7
[6]
  CC50 at 72 h: 10 to 11 µM
[7]
  EC50: > 28 µM
[9]
  EC50: > 10 µM
[10]
  EC50: 4.2 µM
[11]
  CC50 at 96 h: 25 µM
[12]
  EC50: > 12 µM
[13]
  EC50: > 28 µM
[14]
  EC50: > 25 µM
[15]
  EC50: > 28 µM
[16]
  Ratio EC50: 10
[17]
  EC50: > 28 µM
[18]
  selectivity ratio: 5.6
[19]
  EC50: > 28 µM

## NS(=O)(=O)c1ccc(N2N=C(c3ccc(OCc4ccccc4)cc3)CC2c2cccc(Cl)c2)cc1 (centres undefined)
[1]
  CC50 at 72 h: 40 µM
[2]
  EC50: > 47 µM
[3]
  EC50: 2 µM
[4]
  EC50: > 45 µM
[5]
  CC50: 85 µM
[6]
  CC50 at 72 h: 45 to 47 µM
[7]
  EC50: > 85 µM
[8]
  selectivity ratio: 7.3
[9]
  EC50: > 45 µM
[10]
  EC50: > 85 µM
[11]
  CC50 at 96 h: 36 µM
[12]
  EC50: 5.5 µM
[13]
  EC50: > 85 µM
[14]
  EC50: 11 µM
[15]
  EC50: > 85 µM
[16]
  Ratio EC50: 10
[17]
  EC50: > 85 µM
[18]
  selectivity ratio: 22.5
[19]
  EC50: > 85 µM

## NC(=O)c1ncn([C@@H]2O[C@H](CO)[C@@H](O)[C@H]2O)n1 [RIBAVIRIN]
[1]
  CC50 at 72 h: 62 µM
[5]
  CC50: > 100 µM
[8]
  selectivity ratio: 3
[12]
  EC50: 20 µM
[15]
  EC50: 1.2 µM
